Assay outcomes deposited in PubChem by The Scripps Research Institute Molecular Screening Center.
CHRM4 agonist: CHRM4 agonism in calcium assay; 360,000 tested, 0.14% active; P08173; activation, % at 3 µM; AID 624127; CHO-K1 hM4/Gqi5, Fluo-8 calcium fluorescence; vehicle 0%, full acetylcholine response 100%;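 active means activation above the run mean over all test wells plus 3 SD, cut at about 32% in these data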;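 further: peak over basal fluorescence ratio per well then scaled between controls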
TAAR1 agonist: human TAAR1 agonism; Q96RJ0; CHO RD-HGA16 TAAR1, Fluo-8 calcium fluorescence; vehicle wells 0%, saturating PEA agonist 100%; activation, % at 3 µM; 360,000 tested, 0.99% active; AID 624467;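 active means activation above the mean activation of all test compounds in the run plus 3 SD, cut at about 38% in these data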
Target sequence (Q96RJ0 whole entry, looked up): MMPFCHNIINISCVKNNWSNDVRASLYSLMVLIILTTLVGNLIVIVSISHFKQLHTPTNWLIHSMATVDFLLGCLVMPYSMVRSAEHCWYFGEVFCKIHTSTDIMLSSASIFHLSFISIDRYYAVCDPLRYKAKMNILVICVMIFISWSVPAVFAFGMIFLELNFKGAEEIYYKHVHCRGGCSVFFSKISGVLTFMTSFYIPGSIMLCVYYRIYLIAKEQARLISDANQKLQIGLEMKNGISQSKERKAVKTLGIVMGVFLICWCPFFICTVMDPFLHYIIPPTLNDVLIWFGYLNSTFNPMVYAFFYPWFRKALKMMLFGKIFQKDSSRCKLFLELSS
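Signal – calcium-sensitive Fluo-8 signal, excitation 470-495, emission 515-575 nm · System – RD-HGA16 (CHO) cells co-expressing Gα16 and hTAAR1 · Incubation – 17-24 h seeding, 75 min 37 °C dye, 30 min RT · Compound dosing – 3 µM single concentration · Repeats – no replicates (n 1)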
M4 antag: blocks acetylcholine activation of human M4 receptor; CHO-hM4 cells, ACh EC80, Fluo-8 calcium fluorescence; P08173; 360,000 tested, 0.73% active; inhibition, % at 3 µM;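 active means inhibition above its plate's cutoff, the mean inhibition of sample wells plus 3 SD, cut at about 27% in these data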
M4 PAM: potentiates acetylcholine response at human M4 receptor; CHO-K1 hM4/Gqi5, Fluo-8 calcium fluorescence, ACh EC20; 0% = ACh EC20, 100% = maximal ACh; 360,000 tested, 0.4% active; activation, % at 3 µM;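 active means activation above its plate's cutoff, the mean activation of sample wells plus 3 SD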
TAAR1 antag: human TAAR1 antagonism | Q96RJ0 | CHO RD-HGA16 TAAR1, Fluo-8 calcium fluorescence, antagonist | inhibition, % at 3 µM | 360,000 tested, 1.5% active;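 active means inhibition above a per-plate cutoff, the mean inhibition of test compounds on that plate plus 3 SD, cut at about 49% in these data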
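Test system – hTAAR1-expressing CHO RD-HGA16 cells, Gα16-coupled · Also added – β-PEA at EC80 concentration, post-compound challenge · Compound – 3 µM, single point · Incubation – dye loading 75 min at 37 °C, then 30 min room temperature · Measured by – Fluo-8 intracellular calcium dye fluorescence, real-time kinetic reads · Benchmarks – vehicle and agonist controls · Replicates – singlicate, one well per test compound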
Each line names hits and unclear results; the compound was inactive in the other large screens; ! = a repeat was not active. This is a sample that favours compounds with a hit; in the whole collection about 3% have one here.

O=C(CCl)Nc1ccccc1C(=O)c1ccccc1	M4 PAM 20
CCNc1ccccc1	none (no result: CHRM4 agonist, M4 antag, M4 PAM)
COc1ccccc1NC(=O)Nc1nc(CC(=O)NC2CCCC2)cs1	none
CCOC(=O)C1(Cc2ccccc2)CCN(Cc2cn(CC(=O)OC)c3ccccc23)CC1	M4 PAM 19.8
Cc1ccccc1C(=O)N(C)[C@H]1C[C@H]2c3[nH]c4c(-c5ccc6c(c5)OCO6)cccc4c3CCN2C(=O)[C@H]1[C@H](C)O	none (no result: CHRM4 agonist, M4 antag, M4 PAM)
CN1CCN(C2Cc3cc(F)ccc3Sc3ccc(Cl)cc32)CC1 (configuration not stated)	M4 antag 84
CCN1CCN(Cc2ccc(NC(=O)c3cc(NC(=O)c4cc5cccc(OC)c5o4)cc(OC)c3)cc2C(F)(F)F)CC1	TAAR1 antag 59!
O=C(NC(Cc1ccc(F)cc1)C(=O)O)c1ccccc1 (configuration not stated)	none
O=C(c1ccco1)N1CCN(Cc2nc3ccc([N+](=O)[O-])cc3c(=O)n2-c2ccccc2F)CC1	TAAR1 antag 69
CN1NC(=O)c2ccccc2NC1=S	none (no result: CHRM4 agonist, M4 antag, M4 PAM)
Cc1nc2scc(C)n2c(=O)c1S(=O)(=O)NCC1CCN(Cc2ccc(Cl)cc2)CC1	M4 antag 64.8
CC1(C(=O)NCc2ccccc2)CSCC(=O)N1Cc1ccco1 (configuration not stated)	none
Cc1csc(/C(=N\O)c2csc(C)n2)n1	M4 PAM 20.6
Nc1[nH]c(C(=O)c2ccccc2)c(-c2cccc(C(F)(F)F)c2)c1C(=O)c1c[nH]c2ccccc12	none (no result: CHRM4 agonist, M4 antag, M4 PAM)
Cc1nc(N)sc1C(=O)N/N=C/c1ccc([N+](=O)[O-])cc1	none
CCOC(=O)c1ccc(Nc2nc(-c3cccnc3)nc3ccccc23)cc1	TAAR1 antag 55.6
O=C(COC(=O)c1c(F)cccc1F)NC(=O)NCc1ccccc1	none
CSCCC(C(=O)NC(C)(C)C)n1c(-c2cccc(NC(C)=O)c2)nc2ccccc21 (configuration not stated)	none
COC(=O)c1cc2c(c3c4ccccc4n(S(=O)(=O)c4ccc(OC)cc4)c13)C(=O)N(Cc1ccc(C(F)(F)F)cc1)C2	none (no result: CHRM4 agonist, M4 antag, M4 PAM)
Clc1ccc(NN(Cc2ccncc2)c2ccc(Cl)cc2)cc1	none
Oc1ccc(-c2nc3ccccn3c2NCc2ccco2)cc1	TAAR1 antag 51.6
CS(=O)(=O)c1ccc2nc(NC(=O)c3cccc(NS(=O)(=O)c4ccc(F)c(F)c4)c3)sc2c1	TAAR1 antag 52
C[C@@H]1Cc2[nH][nH]c(=O)c2[C@H](C)O1	none
COC(=O)[C@@]12C[C@@H](CC(=O)NCc3cccc4ccccc34)C(=O)N(Cc3ccco3)C1=CCC(C)(C)C2	none
C=C1CCC2C(C)(C)[C@@H](O)CC[C@@]2(C)[C@@H]1COc1ccc2ccc(=O)oc2c1 (some centres not stated)	none
CCN1/C(=C/C(C)=C/c2sc3ccccc3[n+]2CC)Sc2ccccc21	M4 antag 34.5
CC(=O)OCC(=O)[C@H]1CC[C@H]2[C@@H]3CCC4=CC(=O)CC[C@]4(C)[C@H]3CC[C@]12C	M4 antag 57.3
COCCNC(=O)/C(C#N)=C/c1ccc(N2CCOCC2)o1	none
COc1ccccc1NS(=O)(=O)c1ccc2oc(SCC(C)=O)nc2c1	none
O=C1c2ccccc2C(c2nnnn2-c2ccc3c(c2)OCCO3)N1CCc1ccccc1F (configuration not stated)	none
NC(CCc1ccccc1)c1csc(NC(=O)Nc2cccc(Cl)c2)n1 (configuration not stated)	TAAR1 agonist 39.0
CCn1c(=O)c([N+](=O)[O-])c(Cl)c2ccccc21	M4 antag 39 (no result: TAAR1 agonist, TAAR1 antag)
O=C(Nc1nc2ccccc2n1CCN1CCOCC1)c1ccc(COc2ccccc2Br)o1	M4 antag 43
COc1ccc(N2CCN(C(=O)Cc3csc(NC(=O)Nc4ccccc4OC)n3)CC2)cc1	TAAR1 antag 50
Cc1cc(C)nc(NC2=NCC(=O)N2c2cc(Cl)cc(Cl)c2)n1	none
O=C(NCc1ccco1)c1ccc(CS(=O)c2ccccc2Cl)o1 (configuration not stated)	none
COC(=O)C1=C(C)N(Cc2ccc(F)cc2)C(=S)NC1c1ccc(Cl)cc1 (configuration not stated)	none (no result: CHRM4 agonist, M4 antag, M4 PAM)
CCCCCCCCN1C(=O)[C@@H](CC(=O)NCC2CCCCC2)C[C@@]2(C(=O)OC)C1=C[C@H](C1CCCC1)O[C@@H]2C	none (no result: CHRM4 agonist, M4 antag, M4 PAM)
Cc1cc(C)n(-c2ccc(NC(=O)C3CCN(Cc4ccccn4)CC3)cc2)n1	M4 PAM 22
CC(=O)c1cccc2c(O)c(C3=Nc4ccccc4C3=O)[nH]c12	M4 PAM 25
Cn1cc(S(=O)(=O)N2CCc3ccccc32)cc1C(=O)NC(C)(C)C	M4 antag 37.5
CC(O)(c1cccnc1)c1nc(-c2cccc(C#N)c2)cs1 (configuration not stated)	M4 PAM 19
CC(NC(=O)Nc1cccc(Cl)c1)C(c1cccs1)N1CCCC1 (configuration not stated)	none
Cc1cccc(C)c1NC(=O)C1(C)CN(S(C)(=O)=O)CC(=O)N1CC(F)(F)F (configuration not stated)	none
Cc1nn(-c2ccccc2)c(C)c1Cc1ccc(O)cc1	none
CCCCc1c(-c2ccccc2OC)ncn1Cc1cccc(OC)c1	none (no result: CHRM4 agonist, M4 antag, M4 PAM)
COc1cccc(OCC(O)CN2CCN(C(c3ccccc3)c3ccccc3)CC2)c1 (configuration not stated)	none
O=C(c1cccnc1)N1CCN(c2ccc(Cl)cc2)CC1	M4 PAM 30
COc1ccc(-c2[nH]nc3nc(N4CCN(C(=O)c5ccoc5)CC4)cc(C(F)(F)F)c23)cc1	TAAR1 antag 49
C[C@H]1[C@H](c2ccccc2)Oc2cccc(N3CCCC3)c2S(=O)(=O)N1Cc1cccc(F)c1	none (no result: CHRM4 agonist, M4 antag, M4 PAM)
COc1ccc(NC(=O)Nc2ccc3c(c2)C(=O)N([C@H](C)CO)C[C@H](C)[C@H](CN(C)C)OCCCC[C@@H](C)O3)cc1	none (no result: CHRM4 agonist, M4 antag, M4 PAM)
CC(C)(C)C(=O)/C=c1\s/c(=C\c2ccc(-c3ccc([N+](=O)[O-])cc3)o2)c(=O)n1CC(=O)NC(N)=O	TAAR1 agonist 53, TAAR1 antag 59
CN1CCN(NC(=O)c2cc(-c3cccc(Cl)c3)nc3ccccc23)CC1	none
Cc1cc([N+](=O)[O-])nn1CC(=O)Nc1ccccn1	M4 PAM 25
